Results taken from ChEMBL document CHEMBL5724801, “EUbOPEN Chemogenomics Library - Multiplex” (2024).
Where “and” joins values, the source holds several entries; their conditions need not be identical. Identical values can stand only once.

System: Fibroblast
Assay: Multiplex assay against human fibroblast
Assay type: toxicity, cell-based
Procedure, shortened: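 Live cells were stained at seeding with Hoechst33342, BioTracker Green Microtubule Cytoskeleton Dye, MitoTracker Red and Annexin V Alexa Fluor 680, then imaged on a CQ1 microscope at 37°C and 5% CO2 after compound addition. CellPathfinder machine-learning gating split cells into Hoechst high-intensity objects or normal cells. Normal cells were split into healthy, pyknosed or fragmented nuclei, and pyknosed cells into mitotic or apoptotic. Tubulin, mitochondrial-mass and membrane-permeability phenotypes are per cents of healthy-nucleus cells.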

[1] = 12 h, 1 µM, compound concentration 1 uM
[2] = 12 h, 10 µM, compound concentration 10 uM
[3] = 24 h, 1 µM, compound concentration 1 uM
[4] = 24 h, 10 µM, compound concentration 10 uM
[5] = 48 h, 1 µM, compound concentration 1 uM
[6] = 48 h, 10 µM, compound concentration 10 uM

O=C1N=C(NCc2cccs2)S/C1=C\c1ccc2ncccc2c1
Population Apoptotic (%) [1]: 15.79% and 17.07%
Population Healthy Nuclei (%) [1]: 66.3% and 76.85%
Population Hoechst High Intensity Objects (%) [1]: 0%
Population Membrane Permeable-Phenotype (%) [1]: 3.28% and 1.28%
Population Mitochondria Different-Phenotype (%) [1]: 4.92% and 6.41%
Population Mitotic Cells (%) [1]: 84.21% and 82.93%
Population Normal (%) [1]: 100%
Population Pyknosed Nuclei (%) [1]: 20.65% and 20.2%
Population Tubulin-Different-Phenotype (%) [1]: 6.56% and 12.82%
Total Cell Count [1]: 184 and 203
Population Apoptotic (%) [2]: 20.69% and 27.27%
Population Healthy Nuclei (%) [2]: 61.15% and 75.14%
Population Hoechst High Intensity Objects (%) [2]: 0%
Population Membrane Permeable-Phenotype (%) [2]: 14.58% and 10.29%
Population Mitochondria Different-Phenotype (%) [2]: 25% and 16.91%
Population Mitotic Cells (%) [2]: 79.31% and 72.73%
Population Normal (%) [2]: 100%
Population Pyknosed Nuclei (%) [2]: 18.47% and 18.23%
Population Tubulin-Different-Phenotype (%) [2]: 34.38% and 55.15%
Total Cell Count [2]: 157 and 181
Population Apoptotic (%) [3]: 14.29% and 17.86%
Population Fragmented Nuclei (%) [3]: 10.34% and 5.09%
Population Healthy Nuclei (%) [3]: 72.41% and 81.94%
Population Hoechst High Intensity Objects (%) [3]: 0%
Population Membrane Permeable-Phenotype (%) [3]: 4.08% and 3.39%
Population Mitochondria Different-Phenotype (%) [3]: 5.44% and 3.39%
Population Mitotic Cells (%) [3]: 85.71% and 82.14%
Population Normal (%) [3]: 100%
Population Pyknosed Nuclei (%) [3]: 17.24% and 12.96%
Population Tubulin-Different-Phenotype (%) [3]: 7.48% and 19.77%
Total Cell Count [3]: 203 and 216
Population Apoptotic (%) [4]: 19.05% and 33.33%
Population Fragmented Nuclei (%) [4]: 12.93% and 9.6%
Population Healthy Nuclei (%) [4]: 72.79% and 76.84%
Population Hoechst High Intensity Objects (%) [4]: 0%
Population Membrane Permeable-Phenotype (%) [4]: 11.21% and 5.88%
Population Mitochondria Different-Phenotype (%) [4]: 23.36% and 20.59%
Population Mitotic Cells (%) [4]: 80.95% and 66.67%
Population Normal (%) [4]: 100%
Population Pyknosed Nuclei (%) [4]: 14.29% and 13.56%
Population Tubulin-Different-Phenotype (%) [4]: 49.53% and 66.91%
Total Cell Count [4]: 147 and 177
Population Apoptotic (%) [5]: 14.81% and 21.05%
Population Fragmented Nuclei (%) [5]: 8.85% and 4.11%
Population Healthy Nuclei (%) [5]: 79.2% and 87.21%
Population Hoechst High Intensity Objects (%) [5]: 0%
Population Membrane Permeable-Phenotype (%) [5]: 1.12% and 4.19%
Population Mitochondria Different-Phenotype (%) [5]: 8.38% and 5.76%
Population Mitotic Cells (%) [5]: 85.19% and 78.95%
Population Normal (%) [5]: 100%
Population Pyknosed Nuclei (%) [5]: 11.95% and 8.68%
Population Tubulin-Different-Phenotype (%) [5]: 6.7% and 19.37%
Total Cell Count [5]: 226 and 219
Population Apoptotic (%) [6]: 44.44% and 38.89%
Population Fragmented Nuclei (%) [6]: 18.54% and 16.67%
Population Healthy Nuclei (%) [6]: 75.5% and 74.24%
Population Hoechst High Intensity Objects (%) [6]: 0%
Population Membrane Permeable-Phenotype (%) [6]: 2.63% and 12.24%
Population Mitochondria Different-Phenotype (%) [6]: 33.33% and 14.29%
Population Mitotic Cells (%) [6]: 55.56% and 61.11%
Population Normal (%) [6]: 100%
Population Pyknosed Nuclei (%) [6]: 5.96% and 9.09%
Population Tubulin-Different-Phenotype (%) [6]: 47.37% and 63.95%
Total Cell Count [6]: 151 and 198

CCn1c(-c2nc3cc(C(=O)N4CCCC(N)C4)ccc3n2C)cc2ccccc21.Cl (stereo not given)
Population Fragmented Nuclei (%) [1]: 17% [middle of 4 runs]
Population Healthy Nuclei (%) [1]: 67% and 54% and 55.75% and 78.2%
Population Hoechst High Intensity Objects (%) [1]: 3% and 5% and 0%
Population Membrane Permeable-Phenotype (%) [1]: 0% and 2% and 1.03% and 4.85%
Population Mitotic Cells (%) [1]: 77.42% [middle of 4 runs]
Population Normal (%) [1]: 96% and 94% and 100%
Population Pyknosed Nuclei (%) [1]: 15% and 23% and 28.16% and 14.69%
Population Tubulin-Different-Phenotype (%) [1]: 27% and 41% and 21.65% and 21.21%
Total Cell Count [1]: 128 and 167 and 174 and 211
Population Healthy Nuclei (%) [2]: 63% and 37% and 62.74% and 73.72%
Population Hoechst High Intensity Objects (%) [2]: 1% and 3% and 0%
Population Membrane Permeable-Phenotype (%) [2]: 0% and 10.3% and 7.87%
Population Mitochondria Different-Phenotype (%) [2]: 18% and 19% and 29.7% and 27.78%
Population Mitotic Cells (%) [2]: 58% and 61% and 89.16% and 71.43%
Population Normal (%) [2]: 98% and 96% and 100%
Population Pyknosed Nuclei (%) [2]: 29% [middle of 4 runs]
Population Tubulin-Different-Phenotype (%) [2]: 69% and 80% and 72.73% and 81.48%
Total Cell Count [2]: 221 and 186 and 263 and 293
Population Fragmented Nuclei (%) [3]: 22% [middle of 4 runs]
Population Healthy Nuclei (%) [3]: 68% and 54% and 66.49% and 74.56%
Population Hoechst High Intensity Objects (%) [3]: 0% and 9%
Population Membrane Permeable-Phenotype (%) [3]: 0% and 3% and 2.33% and 7.06%
Population Mitotic Cells (%) [3]: 70.59% [middle of 4 runs]
Population Normal (%) [3]: 99% and 90% and 100%
Population Pyknosed Nuclei (%) [3]: 17% [middle of 4 runs]
Population Tubulin-Different-Phenotype (%) [3]: 30% [middle of 4 runs]
Total Cell Count [3]: 127 and 184 and 194 and 228
Population Healthy Nuclei (%) [4]: 66% and 46% and 70.93% and 75.81%
Population Hoechst High Intensity Objects (%) [4]: 3% and 4% and 0%
Population Membrane Permeable-Phenotype (%) [4]: 0% and 2% and 4.95% and 6.19%
Population Mitochondria Different-Phenotype (%) [4]: 40.95% [middle of 4 runs]
Population Mitotic Cells (%) [4]: 45.1% [middle of 4 runs]
Population Normal (%) [4]: 96% and 95% and 100%
Population Pyknosed Nuclei (%) [4]: 23% [middle of 4 runs]
Population Tubulin-Different-Phenotype (%) [4]: 76% and 82% and 83.33% and 85.24%
Total Cell Count [4]: 231 and 189 and 313 and 277
Population Healthy Nuclei (%) [5]: 67% and 51% and 79.63% and 83.64%
Population Hoechst High Intensity Objects (%) [5]: 2% and 5% and 0%
Population Membrane Permeable-Phenotype (%) [5]: 1% and 2% and 1.16% and 4.47%
Population Normal (%) [5]: 97% and 94% and 100%
Population Pyknosed Nuclei (%) [5]: 8% and 15% and 6.02% and 7.01%
Total Cell Count [5]: 137 and 193 and 216 and 214
Population Apoptotic (%) [6]: 76.92% [middle of 4 runs]
Population Healthy Nuclei (%) [6]: 72% and 57% and 86.19% and 89.14%
Population Hoechst High Intensity Objects (%) [6]: 3% and 0%
Population Membrane Permeable-Phenotype (%) [6]: 0% and 3.83% and 7.75%
Population Mitochondria Different-Phenotype (%) [6]: 22% and 16% and 24.74% and 18.08%
Population Normal (%) [6]: 96% and 100%
Population Pyknosed Nuclei (%) [6]: 8% and 3.3% and 4.28%
Population Tubulin-Different-Phenotype (%) [6]: 85% and 61.67% and 81.55%
Total Cell Count [6]: 232 and 231 and 333 and 304
